In data set [1] the test system is MDA-MB-231. As to the kind of experiment: Growth inhibition of human MDA-MB-231 cells measured after 5 days in absence of irradiation by crystal violet-staining based assay. The format is cell-based. The note with it: MDA-MB-231, 120 h. In a few lines: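 MDA-MB-231 cells given prodrug at various concentrations for 6 h in medium with 10% FBS, washed twice with PBS. Plate wrapped in aluminum foil to exclude ambient UV, no irradiation. Cells then washed, refed, and grown until untreated cells reached 80% confluency or 5 days. Cell density read by crystal violet staining; IC50 from growth inhibition curves.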

In data set [2] the test system is MDA-MB-231. Kind of data set: Growth inhibition of human MDA-MB-231 cells irradiated with UV light for 15 mins followed by 15 mins incubation and measured after 5 days by crystal violet-staining based assay. The format is functional, cell-based. To be noted: MDA-MB-231, light or radiation study. In a few lines: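 MDA-MB-231 cells exposed to prodrug at various concentrations for 6 h in medium with 10% FBS, washed twice with PBS, then irradiated 15 min with UV black lamp (320-400 nm, max 350 nm, ~0.8 mW/cm2 at 12 cm). Held 15 min at room temperature, washed, refed, and grown until untreated cells reached 80% confluency or 5 days. Crystal violet read-out; IC50 from growth inhibition curves.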

The test system of data set [3] is MDA-MB-231. Kind of data set: Ratio of IC50 for human MDA-MB-231 cells in absence of irradiation to IC50 for human MDA-MB-231 cells in presence of irradiation.
Data set [4] can be described thus: Drug uptake in human MDA-MB-231 cells at 1 uM after 6 hrs by flow cytometry. The class given is ADME, cell-based. To be noted: mda-mb-231, 6 h. In a few lines: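 MDA-MB-231 cells incubated 6 h with 1 µM compound. Uptake read by flow cytometry, with fluorescence intensity normalized to untreated cells. Three biologically independent experiments; standard deviation of mean fluorescence intensity.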

Data set [5] is described as follows: Drug uptake in human HMEC cells at 1 uM after 1 to 6 hrs using Cy5-labeled peptides by confocal microscopy.
Data set [6] in a line: Drug uptake in human MDA-MB-231 cells at 1 uM after 1 to 6 hrs using Cy5-labeled peptides by confocal microscopy. To be noted: mda-mb-231, 1 µM.
Data set [7] in a line: Induction of exosomes-mediated drug uptake in human […] cells at 1 uM after 6 hrs in presence of cellmask orange-labeled exosomes by tritc channel based assay. The note with it: mda-mb-231, 6 h. In short, it runs like this:
(§1)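 Cy5-labeled L- or D-MARCKS-ED peptide (1 µM) was co-incubated with fluorescent dye-labeled exosomes on MDA-MB-231 cells for 6 h. Peptide and exosome signals were then examined by confocal microscopy, including higher-magnification 3D images, to assess co-localization relative to the nucleus.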

Data set [8] in a line: Binding affinity to exosomes in human MDA-MB-231 cells assessed as co-localization of compound with exosomes on plasma membrane at 1 uM after 1 hr using Cy5-labeled peptides by Hoechst-staining based assay. The format is ADME, Exosome. The note with it: mda-mb-231, 1 h.
The nature of data set [9]: Binding affinity to exosomes in human MDA-MB-231 cells assessed as co-localization of compound with exosomes at 1 uM after 1 to 6 hrs using Cy5-labeled peptides by Hoechst-staining based assay. The class given is ADME, subcellular, Exosome. The note with it: mda-mb-231, 1 µM. In short, it runs like this:
as §1

The nature of data set [10]: Binding affinity to exosomes in human MDA-MB-231 cells assessed as co-localization of compound with exosomes out side nucleus area at 1 uM after 1 to 6 hrs using Cy5-labeled peptides by Hoechst-staining based assay. To be noted: mda-mb-231, 1 µM. The format is ADME, subcellular, Exosome. In short, it runs like this:
as §1

Data set [11] can be described thus: Induction of exosomes-mediated drug uptake in human […] cells at 1 uM after 6 hrs in presence of cellmask orange-labeled exosomes by Cy5 channel-based assay. The note with it: mda-mb-231, 6 h. In a few lines: as §1
The subject of data set [12] is MDA-MB-231. Kind of data set: Cytotoxicity against human MDA-MB-231 cells at 10 uM after 6 hrs by NucBlue live cell stain-based confocal microscopy. The note with it: mda-mb-231, 6 h.
Data set [13] is described as follows: Drug uptake in human MDA-MB-231 cells at 5 uM after 3 hrs by NucBlue live cell stain-based confocal microscopy. The class given is ADME. The note with it: mda-mb-231, 3 h. In a few lines: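 MDA-MB-231 cells exposed to 5 µM conjugate for 3 h, then imaged by confocal microscopy at 40x using anthracycline fluorescence; untreated cells imaged as reference.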

pIC50: −log10 of the molar value. Non-standard residues stand in square brackets, D forms with d. Residues, ends and D or L forms follow the SMILES beside them. *: point of attachment. X1 = COc1cc(C(C)OC(=O)N2CO[C@@H]3[C@H](C)O[C@@H](O[C@H]4C[C@](O)(C(=O)CO)Cc5c(O)c6c(c(O)c54)C(=O)c4c(OC)cccc4C6=O)C[C@@H]32)c([N+](=O)[O-])cc1OCC(=O)NCCOCCOCCOCCn1nnc2c1-c1ccccc1CN(C(=O)CCNC(=O)CCN1C(=O)CC(*)C1=O)c1ccccc1-2; X2 = COc1cc(C(C)OC(=O)N[C@H]2C[C@H](O[C@H]3C[C@](O)(C(=O)CO)Cc4c(O)c5c(c(O)c43)C(=O)c3c(OC)cccc3C5=O)O[C@@H](C)[C@H]2O)c([N+](=O)[O-])cc1OCC(=O)NCCOCCOCCOCCn1nnc2c1-c1ccccc1CN(C(=O)CCNC(=O)CCN1C(=O)CC(*)C1=O)c1ccccc1-2; Mpa = O=C(O)CCS

For orientation: pIC50 means −log10 of the IC50, conventionally taken in molar units. The low end stands for a high IC50, the high end for a low IC50. For `COc1cc(C(C)OC(=O)N[C@H]2C[C@H](O[C@H]3C[C@](O)(C(=O)CO)Cc4c(O)c5c(c(O)c43)C(=O)c3c(OC)cccc3C5=O)O[C@@H](C)[C@H]2O)c([N+](=O)[O-])cc1OCC(=O)NCCOCCOCCOCCn1nnc2c1-c1ccccc1CN(C(=O)CCNC(=O)CCN1C(=O)CC(SCCC(=O)N[C@@H](CCCCN)C(=O)N[C@@H](CCCCN)C(=O)N[C@@H](CCCCN)C(=O)N[C@@H](CCCCN)C(=O)N[C@@H](CCCCN)C(=O)N[C@@H](CCCNC(=N)N)C(=O)N[C@@H](Cc3ccccc3)C(=O)N[C@@H](CO)C(=O)N[C@@H](Cc3ccccc3)C(=O)N[C@@H](CCCCN)C(=O)N[C@@H](CCCCN)C(=O)N[C@@H](CO)C(=O)N[C@@H](Cc3ccccc3)C(=O)N[C@@H](CCCCN)C(=O)N[C@@H](CC(C)C)C(=O)N[C@@H](CO)C(=O)NCC(=O)N[C@@H](Cc3ccccc3)C(=O)N[C@@H](CO)C(=O)N[C@@H](Cc3ccccc3)C(=O)N[C@@H](CCCCN)C(=O)N[C@@H](CCCCN)C(=O)N[C@@H](CC(N)=O)C(=O)N[C@@H](CCCCN)C(=O)N[C@@H](CCCCN)C(N)=O)C1=O)c1ccccc1-2` (stereo partly specified) ([Mpa](X2)KKKKKRFSFKKSFKLSGFSFKKNKK-NH2), the values for the negative logarithm of the IC50 (pIC50) in the data set with MDA-MB-231 [1] and in the data set with MDA-MB-231 [2] were 5.19 and 5.92, respectively. Further, in the data set with MDA-MB-231 [3], the Ratio IC50 was determined as 5.4. For the same compound, the Drug uptake result in data set [4] was “Active”.
Consider H-GGDYDKIGKNDA-OH, for which the Drug uptake entry in [5] and in [6] was “Not Active” each time.
For `CC(C)C[C@@H](NC(=O)[C@@H](CCCCN)NC(=O)[C@@H](Cc1ccccc1)NC(=O)[C@@H](CO)NC(=O)[C@@H](CCCCN)NC(=O)[C@@H](CCCCN)NC(=O)[C@@H](Cc1ccccc1)NC(=O)[C@@H](CO)NC(=O)[C@@H](Cc1ccccc1)NC(=O)[C@@H](CCCNC(=N)N)NC(=O)[C@@H](CCCCN)NC(=O)[C@@H](CCCCN)NC(=O)[C@@H](CCCCN)NC(=O)[C@@H](CCCCN)NC(=O)[C@H](N)CCCCN)C(=O)N[C@H](CO)C(=O)NCC(=O)N[C@H](Cc1ccccc1)C(=O)N[C@H](CO)C(=O)N[C@H](Cc1ccccc1)C(=O)N[C@H](CCCCN)C(=O)N[C@H](CCCCN)C(=O)N[C@H](CC(N)=O)C(=O)N[C@H](CCCCN)C(=O)N[C@H](CCCCN)C(N)=O`, the Drug uptake entry in [5], in data set [6], in data set [7] and in [11] was “Active” each time. The outcome in data set [8], in data set [9] and in data set [10] was Active.
In the case of `CC[C@H](C)[C@H](NC(=O)[C@H](CCCCN)NC(=O)[C@H](CC(=O)O)NC(=O)[C@H](Cc1ccc(O)cc1)NC(=O)[C@H](CC(=O)O)NC(=O)CNC(=O)CNC(=O)CCSC1CC(=O)N(CCC(=O)NCCC(=O)N2Cc3ccccc3-c3c(nnn3CCOCCOCCOCCNC(=O)COc3cc([N+](=O)[O-])c(C(C)OC(=O)N4CO[C@@H]5[C@H](C)O[C@@H](O[C@H]6C[C@](O)(C(=O)CO)Cc7c(O)c8c(c(O)c76)C(=O)c6c(OC)cccc6C8=O)C[C@@H]54)cc3OC)-c3ccccc32)C1=O)C(=O)NCC(=O)N[C@@H](CCCCN)C(=O)N[C@@H](CC(N)=O)C(=O)N[C@@H](CC(=O)O)C(=O)N[C@@H](C)C(N)=O` (stereo partly specified) ([Mpa](X1)GGDYDKIGKNDA-NH2), the negative logarithm of the IC50 (pIC50) in the data set on MDA-MB-231 [1] is 4.96; with MDA-MB-231 [2], 5.89. Further, the Ratio IC50 with MDA-MB-231 [3] came out at 8.5. Also, the Drug uptake result in [4] is “Not Active”.
As to H-KKKGKKNSSKKFFFFSKFKLSRKKK-NH2, the Drug uptake result in [5] and in [6] was “Active” throughout.
Regarding `CC(C)C[C@H](NC(=O)[C@H](CCCCN)NC(=O)[C@H](Cc1ccccc1)NC(=O)[C@H](CO)NC(=O)[C@H](CCCCN)NC(=O)[C@H](CCCCN)NC(=O)[C@H](Cc1ccccc1)NC(=O)[C@H](CO)NC(=O)[C@H](Cc1ccccc1)NC(=O)[C@H](CCCNC(=N)N)NC(=O)[C@H](CCCCN)NC(=O)[C@H](CCCCN)NC(=O)[C@H](CCCCN)NC(=O)[C@H](CCCCN)NC(=O)[C@@H](N)CCCCN)C(=O)N[C@@H](CO)C(=O)NCC(=O)N[C@@H](Cc1ccccc1)C(=O)N[C@@H](CO)C(=O)N[C@@H](Cc1ccccc1)C(=O)N[C@@H](CCCCN)C(=O)N[C@@H](CCCCN)C(=O)N[C@@H](CC(N)=O)C(=O)N[C@@H](CCCCN)C(=O)N[C@@H](CCCCN)C(N)=O`, the outcome in [8], in [9] and in data set [10] was Active.
Regarding `COc1cc(C(C)OC(=O)N2CO[C@@H]3[C@H](C)O[C@@H](O[C@H]4C[C@](O)(C(=O)CO)Cc5c(O)c6c(c(O)c54)C(=O)c4c(OC)cccc4C6=O)C[C@@H]32)c([N+](=O)[O-])cc1OCC(=O)NCCOCCOCCOCCn1nnc2c1-c1ccccc1CN(C(=O)CCNC(=O)CCN1C(=O)CC(SCCC(=O)N[C@@H](CCCCN)C(=O)N[C@@H](CCCCN)C(=O)N[C@@H](CCCCN)C(=O)N[C@@H](CCCCN)C(=O)N[C@@H](CCCCN)C(=O)N[C@@H](CCCNC(=N)N)C(=O)N[C@@H](Cc3ccccc3)C(=O)N[C@@H](CO)C(=O)N[C@@H](Cc3ccccc3)C(=O)N[C@@H](CCCCN)C(=O)N[C@@H](CCCCN)C(=O)N[C@@H](CO)C(=O)N[C@@H](Cc3ccccc3)C(=O)N[C@@H](CCCCN)C(=O)N[C@@H](CC(C)C)C(=O)N[C@@H](CO)C(=O)NCC(=O)N[C@@H](Cc3ccccc3)C(=O)N[C@@H](CO)C(=O)N[C@@H](Cc3ccccc3)C(=O)N[C@@H](CCCCN)C(=O)N[C@@H](CCCCN)C(=O)N[C@@H](CC(N)=O)C(=O)N[C@@H](CCCCN)C(=O)N[C@@H](CCCCN)C(N)=O)C1=O)c1ccccc1-2` (stereo partly specified), the negative logarithm of the IC50 (pIC50) was 5.60 in the data set with MDA-MB-231 [1] and 7.82 with MDA-MB-231 [2]. In addition, in the data set with MDA-MB-231 [12], the Activity entry was “Toxic”. Further, the Drug uptake entry in data set [13] and in data set [4] was “Active” each time. In addition, the “Ratio IC50” value with MDA-MB-231 [3] is recorded as 170.
For H-DDDDDRASADDSADLSGASADDDDD-OH, the Drug uptake entry in data set [5] and in [6] was “Not Active” throughout.
Consider `COc1cc(C(C)OC(=O)N2CO[C@@H]3[C@H](C)O[C@@H](O[C@H]4C[C@](O)(C(=O)CO)Cc5c(O)c6c(c(O)c54)C(=O)c4c(OC)cccc4C6=O)C[C@@H]32)c([N+](=O)[O-])cc1OCC(=O)NCCOCCOCCOCCn1nnc2c1-c1ccccc1CN(C(=O)CCNC(=O)CCN1C(=O)CC(SCCC(=O)N[C@H](CCCCN)C(=O)N[C@H](CCCCN)C(=O)N[C@H](CCCCN)C(=O)N[C@H](CCCCN)C(=O)N[C@H](CCCCN)C(=O)N[C@H](CCCNC(=N)N)C(=O)N[C@H](Cc3ccccc3)C(=O)N[C@H](CO)C(=O)N[C@H](Cc3ccccc3)C(=O)N[C@H](CCCCN)C(=O)N[C@H](CCCCN)C(=O)N[C@H](CO)C(=O)N[C@H](Cc3ccccc3)C(=O)N[C@H](CCCCN)C(=O)N[C@H](CC(C)C)C(=O)N[C@H](CO)C(=O)NCC(=O)N[C@H](Cc3ccccc3)C(=O)N[C@H](CO)C(=O)N[C@H](Cc3ccccc3)C(=O)N[C@H](CCCCN)C(=O)N[C@H](CCCCN)C(=O)N[C@H](CC(N)=O)C(=O)N[C@H](CCCCN)C(=O)N[C@H](CCCCN)C(N)=O)C1=O)c1ccccc1-2` (stereo partly specified), for which the pIC50 in the data set on MDA-MB-231 [1] was 5.70; with MDA-MB-231 [2], 7.38. Besides, in the data set with MDA-MB-231 [12], the Activity entry is given as “Toxic”. Moreover, the Drug uptake entry in data set [13] and in data set [4] was “Active” each time. In addition, the “Ratio IC50” value in the data set with MDA-MB-231 [3] amounted to 130.

These data come from ChEMBL document CHEMBL4411341, “Photoactivatable Prodrug of Doxazolidine Targeting Exosomes” (J Med Chem, 2019).
